Source: PubChem BioAssay (The Scripps Research Institute Molecular Screening Center)
MC4R antagonist = MC4R antagonists of cAMP signaling, primary screen, cell-based, TR-FRET, antagonist arm of biased-ligand search. Melanocortin receptor 4 (Homo sapiens), P32245. MC4R-expressing cells, MTII-stimulated cAMP, LANCE TR-FRET. inhibition, % at 6.5 µM. 360,000 tested, 0.48% active;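 active = inhibition above its plate's cutoff, the mean of tested wells on that plate plus 3 SD, cut at about 29% in these data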;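 note: 0% = Melanotan II alone and 100% = Melanotan II plus saturating MCL0020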
Target sequence (P32245 whole entry, looked up): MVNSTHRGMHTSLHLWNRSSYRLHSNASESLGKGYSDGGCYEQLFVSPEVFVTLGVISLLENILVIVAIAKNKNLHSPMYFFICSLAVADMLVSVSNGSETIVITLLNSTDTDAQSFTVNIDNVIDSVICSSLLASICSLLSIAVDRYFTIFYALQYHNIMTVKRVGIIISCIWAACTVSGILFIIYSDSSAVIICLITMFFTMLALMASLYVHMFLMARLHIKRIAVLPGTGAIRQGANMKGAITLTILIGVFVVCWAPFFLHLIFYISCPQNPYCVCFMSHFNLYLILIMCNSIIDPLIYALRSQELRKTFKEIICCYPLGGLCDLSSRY
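Assay system: U2OS cells stably expressing human melanocortin 4 receptor (MC4R) / Dosing: 6.5 µM / Timing: compound 30 min, challenge 1 h, detection 1 h / Measured by: Eu-cAMP/anti-cAMP TR-FRET, emission 671 nm / Replicates: singlicate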
MC4R ag barr = MC4R agonists recruiting beta-arrestin, primary screen, cell-based, luminescence, agonist arm of biased-ligand search. Melanocortin receptor 4 (Homo sapiens), P32245. U2OS MC4R beta-arrestin complementation; percent of melanotan II response, DMSO zero. activation, % at 8.9 µM. 360,000 tested, 0.98% active. AID 540308, 2011;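 active = activation above a per-plate cutoff, the mean activation of sample wells on that plate plus 3 SD, cut at about 8% in these data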
OPRM1-OPRD1 ag = agonists of OPRM1-OPRD1 heterodimerization, primary screen, cell-based, luminescence; Mu-type opioid receptor (Homo sapiens) + Delta-type opioid receptor (Homo sapiens), …; cells; activation, % at 9.3 µM; 340,000 tested, 0.3% active; AID 504326, 2011; in the data active = activation above about 18%;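 note: 0% = vehicle-treated cells and 100% = reference agonist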
MOR-DOR inv ag = inverse agonists of MOR-DOR heterodimerization, primary screen, cell-based, luminescence. inhibition, % at 9.3 µM. cell-based MOR-DOR heterodimer luminescence, inverse agonism. Mu-type opioid receptor (Homo sapiens) + Delta-type opioid receptor (Homo sapiens), …. 340,000 tested, 0.21% active; in the data active = inhibition above about 22%, passing the limit was not always enough;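 note: 0% = cells with DMSO and 100% = wells without cells with DMSO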
HTR5A ag ctr = HTR5A agonists in luminescence cell assay, primary screen, counter-screen for OPRM1-OPRD1 heterodimer agonist project, full-deck HTS. 340,000 tested, 0.61% active. cell-based. activation, % at 9.3 µM. AID 504692, 2011. 5-hydroxytryptamine receptor 5A (Homo sapiens), P47898; in the data active = activation mostly above about 9.5%, no sharp cut-off; inactive = mostly below about 7.6%;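 note: 0% = cells with vehicle only and 100% = reference agonist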
HTR5A inv ag = HTR5A inverse agonists in luminescence cell assay, primary screen, counter-screen for OPRM1-OPRD1 heterodimer inverse agonist project, full-deck HTS; 340,000 tested, 0.083% active; HTR5A cell line, inverse agonism; inhibition, % at 9.3 µM; AID 504634, 2011; in the data active = inhibition mostly above about 23%, no sharp cut-off; inactive = mostly below about 18%;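 note: 0% = cells with DMSO and 100% = no-cell wells with DMSO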
An asterisk follows results filed as active; · = no result given. An excerpt weighted towards active compounds, which were near 2.4% of everything screened.

SMILES	MC4R antagonist	MC4R ag barr	OPRM1-OPRD1 ag	MOR-DOR inv ag	HTR5A ag ctr	HTR5A inv ag
Cc1ccc2cc(NC(=O)c3ccccc3)ccc2n1	-2	-1	0	0	9.4*	-34
Cc1nc2ccc(NS(=O)(=O)c3cccc([N+](=O)[O-])c3)cc2s1	10	0	1	-3	9.0*	-37
Cc1cc(-c2ccccc2)nc(N/N=C/c2cccnc2)n1	6	1	0	0	11*	-27
O=C(N/N=C/c1ccc(Cl)cc1Cl)Nc1ccccc1	-4	16*	6	-30	4	-10
Cc1ccc(C2=NN(CC(=O)O)C(=O)CC2)cc1	-2	-1	-4	18	-1	4
COc1ccc(-c2nnc3sc(-c4cccs4)nn23)cc1OC	-14	-1	-2	13	4	3
CS(=O)(=O)c1ccc2nc(NC(=O)c3ccccc3Cl)sc2c1	9	0	-1	3	-2	8
O=C(CCc1nnc(CCc2c[nH]c3ccccc23)o1)NC1CCC1	3	-1	-1	4	4	7
O=C1C(Cc2ccccc2)S/C(=N/N=C/c2ccco2)N1c1ccccc1 (stereo not drawn)	7	8.4*	6	-24	5	-13
Cc1nn(C(=O)CNS(=O)(=O)c2ccccc2)c(C)c1Sc1ccc(Cl)cc1	9	8.9*	4	-22	2	-4
CC(=O)Nc1ccc(C(=O)CN2C(=O)CSC2=O)cc1	3	-3	1	-3	2	-1
O=C(N[C@@H]1c2ccccc2CC[C@@H]1OCc1ccccc1)c1ccc(C(F)(F)F)cc1	-2	-1	-3	15	2	-6
Cc1ncoc1C(=O)N1CCCC(C(=O)Nc2cccc(-c3ccc(F)cc3)c2)C1 (stereo not drawn)	10	3	1	-5	0	14
CC1(C(=O)NC2CCc3ccccc32)CCN1CCc1ccccc1 (stereo not drawn)	3	8.6*	·	·	·	·
Cn1c(=O)c([N+](=O)[O-])c(Cl)c2ccccc21	11	-4	-8	37*	-5	13
O=C(c1ccccc1)c1cc(Cl)ccc1N1C(=O)C=CC1=O	58*	-1	1	-4	5	-14
COc1ccc(/C=C(/C(=O)c2cccs2)N2C=CC=CC2=C(C#N)C#N)cc1	8	-3	-1	6	-6	7
O=C(OCC(=O)N1CCCc2ccccc21)c1cc(Br)ccc1O	8	0	3	-19	-5	12
Cc1ccc(N=c2c([N+](=O)[O-])nn(-c3ccccc3)n2O)c(C)c1	2	-1	7	-37	11*	-15
CN(CC(=O)Nc1ccc(F)cc1)C(=O)c1cc(-c2cccs2)nn1-c1ccccc1	11	-2	1	-4	0	-11
Cc1cccc(NC(=S)N2CCOCC2)c1C	10	1	1	-5	11*	-31
O=C(CCN1C(=O)/C(=C/c2ccccc2)SC1=S)NNC(=O)c1cccnc1	-3	8.8*	-1	5	1	-1
COc1ccc(Cc2[nH]n3c(=O)cc(C(C)C)nc3c2-c2ccccc2)cc1	0	-6	-3	15	-1	1
Clc1nc(CN2CCCCC2)nc2sc3c(c12)CCC3	2	-3	-2	8	-1	-16
N#Cc1c(-c2ccccc2)cc(-c2ccccc2)nc1SCc1nnc(-c2ccccc2)o1	14	0	1	-6	13*	3
COCC(C)NC(=O)c1cc2cccc([N+](=O)[O-])c2[nH]1 (stereo not drawn)	-3	1	-1	5	-3	3
Cc1ccc2cc3cc(C(=O)N(CC(=O)NC4CCCC4)c4cccc(C)c4C)sc3nc2c1	34*	1	-1	4	0	-6
